# Measured values: ChEMBL document CHEMBL1123157, “Thromboxane synthetase inhibitors and antihypertensive agents. 1. N-[(1H-imidazol-1-yl)alkyl]aryl amides and N-[(1H-1,2,4-triazol-1-yl)alkyl]aryl amides” (J Med Chem, 1986)
# The source made the active and inactive calls.
# Assays:
# Rattus norvegicus [1] = assay: Antihypertensive activity in spontaneously hypertensive rats tested at 100 mg/kg po/day for 2 days; type: functional, organism-based; set-up: dose 100 mg/kg
# Summary of the method: (§1)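 Male 16-week-old Okamoto SHR (mean arterial pressure about 170 mmHg), 1-3 rats per compound. Given by gavage in 2% preboiled starch (50 mg/mL), 100 mg/kg or less, with 0.9% NaCl load (25 mL/kg). Second dose without saline 24 h later. Mean arterial pressure measured 28 h after first dose. Active if ≤116 mmHg in one rat or mean ≤122 mmHg in two.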
# [2] = biological target: T1, Thromboxane-A synthase (Rattus norvegicus) (UniProt P49430); assay: Inhibitory activity for thromboxane synthetase determined by TXB2 levels in platelets from spontaneously hypertensive rats.; set-up: concentration or dose not given beside the values; conditions: concentration not given here
# T1 sequence (whole entry): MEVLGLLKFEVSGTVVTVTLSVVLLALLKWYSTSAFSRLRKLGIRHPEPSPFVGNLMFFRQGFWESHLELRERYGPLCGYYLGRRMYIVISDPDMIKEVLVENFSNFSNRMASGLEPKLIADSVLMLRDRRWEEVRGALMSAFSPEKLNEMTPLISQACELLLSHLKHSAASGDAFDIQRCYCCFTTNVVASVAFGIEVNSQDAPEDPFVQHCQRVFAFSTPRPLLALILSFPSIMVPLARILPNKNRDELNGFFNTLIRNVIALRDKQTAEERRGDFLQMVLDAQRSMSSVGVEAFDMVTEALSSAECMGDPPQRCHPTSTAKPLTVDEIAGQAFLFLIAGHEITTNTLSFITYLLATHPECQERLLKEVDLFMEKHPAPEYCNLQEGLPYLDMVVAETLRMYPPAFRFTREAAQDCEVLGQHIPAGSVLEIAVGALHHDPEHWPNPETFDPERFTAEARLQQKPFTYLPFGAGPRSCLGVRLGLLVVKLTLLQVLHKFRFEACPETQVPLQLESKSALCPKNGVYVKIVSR
# Summary of the method: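 Washed SHR platelets in oxygenated Krebs phosphate buffer, pH 7.4, 4.5-6.0 × 10^4/μL, incubated with vehicle or drug for 10 min at 37 °C. Stopped with ice and citric acid. Supernatant TXB2 measured by RIA; TXB2 in boiled controls subtracted; % inhibition calculated. IC50 read graphically from % inhibition vs log concentration; single-point screen at 10^-4 M.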
# Rattus norvegicus [3] = assay: Antihypertensive activity in spontaneously hypertensive rats at 100 mg/kg po/day for 2 days; type: functional, organism-based; set-up: dose 100 mg/kg; summary of the method: as §1
inhibition [2],Structure (SMILES),Activity (Rattus norvegicus [1]),Activity (Rattus norvegicus [3])
82%,O=C(NCCCn1cncn1)c1cccc(F)c1,inactive,
100%,O=C(NC/C=C/Cn1ccnc1)c1ccc(Cl)cc1 (stereo in doubt; 51),inactive,
47%,O=C(/C=C/c1ccc(Cl)cc1)NCCCn1cncn1,inactive,
80%,CS(=O)(=O)c1ccc(C(=O)NCCCn2ccnc2)cc1,inactive,
72%,O=C(NCCCn1cncn1)c1cccc([N+](=O)[O-])c1,inactive,
100%,O=C(NCCCCCn1ccnc1)c1ccc(Br)cc1,inactive,
91%,N#Cc1ccc(C(=O)NCCCn2ccnc2)cc1,inactive,
93%,Cc1cn(CCCNC(=O)c2cccc(Br)c2)cn1,inactive,
84%,O=C(NCCCn1ccnc1)c1ccccc1F,inactive,
82%,O=C(NCCCCn1cncn1)c1ccc(Cl)c(Cl)c1,inactive,
98%,O=C(/C=C/c1ccc(Cl)cc1)NCCCn1ccnc1,,Active
100%,O=C(NCCCn1ccnc1)c1ccc(-c2ccccc2)cc1,inactive,
57%,CNc1ccccc1C(=O)NCCCn1ccnc1,inactive,
71%,CCCCOc1ccc(C(=O)NCCCn2cncn2)cc1,inactive,
87%,O=C(NCCCCn1cncn1)c1cccc(Cl)c1,inactive,
86%,CC(CNC(=O)c1ccc(Cl)c(Cl)c1)Cn1ccnc1 (configuration not stated),inactive,
38%,O=C(NCCCCn1cncn1)c1ccc(C(F)(F)F)cc1,inactive,
0%,O=C(NCCn1cncn1)c1ccc(Br)cc1,inactive,
79%,O=C(NCCCCCn1cncn1)c1ccc(Cl)cc1,inactive,
23%,O=C(O)c1ccccc1C(=O)NCCCn1cncn1,inactive,
50%,O=C(NCCCn1ccnc1)c1ccccc1Br,inactive,

inhibition [2],Structure (SMILES),Activity (Rattus norvegicus [1]),Activity (Rattus norvegicus [3])
91%,O=C(NC/C=C/Cn1ccnc1)c1ccc(Cl)cc1 (stereo in doubt; 52),inactive,
59%,O=C(NCCn1ccnc1)c1ccc(Cl)c(Cl)c1,inactive,
50%,O=C(O)c1ccccc1C(=O)NCCCCn1ccnc1,inactive,
93%,O=C(NCCCn1ccnc1)c1ccc(Cl)c(Cl)c1,inactive,
32%,CCc1nccn1CCCNC(=O)c1ccc(Cl)cc1,inactive,
100%,O=C(NCCCn1ccnc1)c1ccc(C(=O)c2ccccc2)cc1,inactive,
75%,CC(=O)Nc1ccc(C(=O)NCCCn2cncn2)cc1,inactive,
94%,CC(CCNC(=O)c1ccc(C(F)(F)F)cc1)n1ccnc1 (configuration not stated),inactive,
81%,O=C(NCCCCCn1cncn1)c1ccc(Br)cc1,inactive,
90%,CC(=O)c1ccc(C(=O)NCCCn2ccnc2)cc1,inactive,
33%,O=C(Cc1ccc(F)cc1)NCCCn1ccnc1,inactive,
95%,O=C(NC/C=C/Cn1ccnc1)c1ccc(C(F)(F)F)cc1 (stereo in doubt; 54),inactive,
100%,O=C(NCCCCCCCCn1ccnc1)c1ccc(Br)cc1,,
82%,O=C(O)c1ccccc1C(=O)NCCCn1ccnc1,inactive,
83%,Cc1ccc(C(=O)NCCCn2ccnc2)cc1,inactive,
75%,Cc1nccn1CCCNC(=O)c1cccc(C(F)(F)F)c1,inactive,
64%,O=C(CCc1ccccc1)NCCCn1ccnc1,inactive,
88%,O=C(NCCCCn1cncn1)c1ccc(Br)cc1,inactive,
85%,O=C(COc1ccc(Cl)cc1)NCCCn1ccnc1,inactive,
86%,O=C(NCCCn1cncn1)c1cccc(Cl)c1,inactive,
93%,CN(C)c1ccc(C(=O)NCCCn2ccnc2)cc1,inactive,

inhibition [2],Structure (SMILES),Activity (Rattus norvegicus [1]),Activity (Rattus norvegicus [3])
100%,O=C(NCCCn1ccnc1)C1CC1c1ccccc1 (configuration not stated),inactive,
82%,Cc1nccn1CCCNC(=O)c1ccc(Cl)c(Cl)c1,inactive,
96%,CC(CCNC(=O)c1ccc(Cl)cc1)n1ccnc1 (configuration not stated),inactive,
87%,O=C(NCCCn1ccnc1)c1ccc(F)cc1,inactive,
65%,O=C(NCCCn1cncn1)c1ccc(C(=O)c2ccccc2)cc1,inactive,
93%,CC(CCNC(=O)c1cccc(Cl)c1)n1ccnc1 (configuration not stated),inactive,
0%,O=C(Cc1cccc(Cl)c1)NCCCn1cncn1,inactive,
100%,CC(CNC(=O)c1ccc(Cl)cc1)Cn1ccnc1 (configuration not stated),inactive,
86%,O=C(COc1ccccc1)NCCCn1ccnc1,inactive,
65%,O=C(NCCCn1cncn1)c1ccccc1-c1ccccc1,inactive,
99%,CC(=O)Nc1ccc(C(=O)NCCCn2ccnc2)cc1,inactive,
64%,COc1cc(C(=O)NCCCn2cncn2)cc(OC)c1OC,inactive,
56%,O=C(COc1ccc(Cl)cc1)NCCCn1cncn1,inactive,
59%,Cc1nccn1CCCNC(=O)c1cccc(Cl)c1,inactive,
16%,O=C(NCCCn1cncn1)c1ccc(Cl)cc1,inactive,
100%,O=C(NCCCCn1ccnc1)c1ccc(Cl)c(Cl)c1,inactive,
91%,CC(CCNC(=O)c1ccc(Br)cc1)n1ccnc1 (configuration not stated),inactive,
25%,O=C(NCCCn1cncn1)c1ccccc1F,inactive,
93%,O=C(NC/C=C/Cn1ccnc1)c1ccc(C(F)(F)F)cc1 (stereo in doubt; 53),inactive,
67%,O=C(NCCCn1cncn1)c1ccc(F)cc1,inactive,
70%,COc1ccc(C(=O)NCCCn2cncn2)cc1,inactive,

inhibition [2],Structure (SMILES),Activity (Rattus norvegicus [1]),Activity (Rattus norvegicus [3])
100%,O=C(NCCCn1ccnc1)c1ccccc1Cl,inactive,
96%,O=C(NCCCn1ccnc1)c1ccccc1,inactive,
99%,Cc1cn(CCCNC(=O)c2ccc(I)cc2)cn1,inactive,
75%,CCCCOc1ccc(C(=O)NCCCn2ccnc2)cc1,inactive,
64%,Cc1nccn1CCCNC(=O)c1cccc(Br)c1,inactive,
86%,CCNc1ccccc1C(=O)NCCCn1ccnc1,inactive,
71%,O=C(NCCCn1cncn1)c1cccc(C(F)(F)F)c1,inactive,
89%,COc1ccc(C(=O)NCCCn2ccnc2)cc1,inactive,
100%,COc1cc(C(=O)NCCCn2ccnc2)cc(OC)c1OC,inactive,
85%,O=C(NCCCn1cncn1)c1cccc(Br)c1,inactive,
66%,Cc1nccn1CCCNC(=O)c1ccc(Br)cc1,inactive,
52%,O=C(NCCCCn1cncn1)c1ccc(Cl)cc1,inactive,
96%,O=C(NCCCn1ccnc1)c1cccc(F)c1,inactive,
91%,O=C(NCCCCn1ccnc1)c1ccccc1,inactive,
98%,O=C(O)c1ccc(OCCn2ccnc2)cc1,,
89%,O=C(NCCCCn1cncn1)c1ccccc1-c1ccccc1,inactive,
40%,O=C(NCCCn1cncn1)c1ccc(Br)cc1,inactive,
80%,O=C(NCCCn1ccnc1)C(=O)c1ccccc1,inactive,
86%,CC(C)(C)c1ccc(C(=O)NCCCn2cncn2)cc1,inactive,
